From ChEMBL document CHEMBL1125078, “Synthesis and evaluation of novel electrophilic nitrofuran carboxamides and carboxylates as radiosensitizers and bioreductively activated cytotoxins” (1990)

Columns and labels:
[1] = Molar concentration required to give a sensitizer enhancement ratio of 1.6 in hypoxic […] (V79) cells.; assay type: functional, Cricetulus griseus
Method in brief: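 Hypoxic Chinese hamster V79-379A cells irradiated in vitro with compound present; C1.6 = molar concentration of compound giving a sensitizer enhancement ratio of 1.6.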

[2] = Differential toxicity expressed as the ratio of C50 (air) to C50 (nitrogen); assay type: functional
Method in brief: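 Differential toxicity = C50(air)/C50(N2), with each C50 from the MTT assay on V79-379A cells under air or nitrogen; mean of at least three experiments.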

[3] = system: V79-379A (Chinese hamster lung fibroblasts); test: Cytotoxicity in air (MMT assay).
[4] = system: V79-379A (Chinese hamster lung fibroblasts); test: Cytotoxicity in nitrogen (MMT assay).
[5] = Compound was tested for persistent physical or behavioral effects in C3H/He mice; assay type: functional, Mus musculus
Method in brief: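 Toxicity screen in C3H/He mice: single injection as PBS (pH 7.3) solution or suspension, 0.5 or 1.0 mL per 25 g body weight, doses raised until solubility or toxicity limited; animals watched for acute, severe or persistent physical or behavioural changes (e.g. piloerection, respiration rate, locomotor activity for about 1 h).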

Row | Compound | C1.6 [1] [mM] | d tox [2] | C50 [3] [mM] | C50 [4] [mM] | Max dose [5] [mM/kg]
1 | C=CCOC(=O)c1ccc([N+](=O)[O-])o1 | 0.05 | 4 | 0.1 | 0.025 | –
2 | Cc1oc([N+](=O)[O-])cc1C(=O)NCC1CO1 (configuration not stated) | 0.04 | 1 | 0.1 | 0.1 | –
3 | COCC(O)Cn1ccnc1[N+](=O)[O-] (configuration not stated) [MISONIDAZOLE] | 0.3 | 11.3 | 45 | 4 | –
4 | C=CCNC(=O)c1ccc([N+](=O)[O-])o1 | 0.05 | 1.8 | 0.08 | 0.045 | –
5 | C=CCNC(=O)c1cc([N+](=O)[O-])c(C)o1 | – | 0.5 | 0.015 | 0.03 | –
6 | C=CCNC(=O)/C=C/c1ccc([N+](=O)[O-])o1 | 0.03 | 2.4 | 0.06 | 0.025 | –
7 | C[C@@H]1[C@H](C)N1CC(O)CNC(=O)/C=C/c1ccc([N+](=O)[O-])o1 (some centres not stated) | 0.035 | 1.8 | 0.07 | 0.04 | –
8 | C[C@@H]1[C@H](C)N1CC(O)CNC(=O)c1ccc([N+](=O)[O-])o1 (some centres not stated) | 0.05 | 3 | 0.06 | 0.02 | –
9 | CC(C)(CO)NC(=O)c1ccc([N+](=O)[O-])o1 | 0.05 | 2.1 | 0.25 | 0.12 | 100
10 | C=CCNC(=O)c1cc([N+](=O)[O-])oc1C | 0.075 | 0.4 | 0.35 | 0.8 | –
11 | O=C(/C=C/c1ccc([N+](=O)[O-])o1)NCC1CO1 (configuration not stated) | 0.008 | 3 | 0.03 | 0.01 | 25
12 | Br.C[C@H](Br)[C@H](C)NCC(O)CNC(=O)c1ccc([N+](=O)[O-])o1 (some centres not stated) | 0.03 | 5.6 | 0.14 | 0.025 | –
13 | O=C(NCC1CO1)c1ccc([N+](=O)[O-])o1 (configuration not stated) | 0.02 | 1 | 0.05 | 0.05 | 50
14 | Br.O=[N+]([O-])c1nccn1CC(O)CNCCBr (configuration not stated) | 0.1 | 25.6 | 2.3 | 0.09 | –
15 | Br.NC(=O)N/N=C/c1ccc([N+](=O)[O-])o1 | 0.05 | 8.5 | 1.7 | 0.2 | –
16 | C[C@@H]1[C@H](C)N1CC(O)CNC(=O)C1OC1c1ccc([N+](=O)[O-])o1 (some centres not stated) | 0.025 | 1 | 0.012 | 0.012 | –
17 | CC1(C)CN1C(=O)c1ccc([N+](=O)[O-])o1 | 0.1 | 1 | 0.18 | 0.18 | –
18 | CC1(C)CN1CC(O)CNC(=O)/C=C/c1ccc([N+](=O)[O-])o1 (configuration not stated) | 0.008 | 4.5 | 0.045 | 0.01 | –
19 | O=[N+]([O-])c1nccn1CC(O)CN1CC1 (configuration not stated) | 0.1 | 66.6 | 0.3 | 0.0045 | –
20 | CC1(C)CN1CC(O)CNC(=O)c1ccc([N+](=O)[O-])o1 (configuration not stated) | 0.04 | 2 | 0.15 | 0.075 | –
